Assay results taken from ChEMBL document CHEMBL3870321, “Substituted 4-morpholine N-arylsulfonamides as γ-secretase inhibitors” (Eur J Med Chem, 2016).

Biological target: T1, Cytochrome P450 3A4 (Homo sapiens, UniProt P08684)
Assay: Inhibition of recombinant human CYP3A4 expressed in baculovirus infected insect cells preincubated for 30 mins using fluorescent substrate
Assay type: ADME
Conditions: not given

T1 sequence (P08684 whole entry): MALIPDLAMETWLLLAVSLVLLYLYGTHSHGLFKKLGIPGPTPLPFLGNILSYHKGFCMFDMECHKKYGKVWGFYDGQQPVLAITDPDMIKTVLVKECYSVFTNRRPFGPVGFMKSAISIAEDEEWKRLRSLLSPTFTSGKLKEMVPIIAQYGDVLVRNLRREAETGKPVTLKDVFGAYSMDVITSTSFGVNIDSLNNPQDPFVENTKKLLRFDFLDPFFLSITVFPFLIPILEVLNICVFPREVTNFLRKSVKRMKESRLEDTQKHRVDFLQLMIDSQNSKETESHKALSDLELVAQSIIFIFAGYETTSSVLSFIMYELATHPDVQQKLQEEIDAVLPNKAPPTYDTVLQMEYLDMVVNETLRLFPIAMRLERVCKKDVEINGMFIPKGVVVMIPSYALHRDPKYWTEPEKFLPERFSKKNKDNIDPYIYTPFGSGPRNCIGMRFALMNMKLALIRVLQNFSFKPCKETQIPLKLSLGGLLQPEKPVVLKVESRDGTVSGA

| Compound | IC50 |
| --- | --- |
| O=C(CC1([C@H]2COC[C@@H](C3CC3)N2S(=O)(=O)c2ccc(F)cc2)CC1)N1CCC(N2CCCCC2)CC1 | 1.5 µM |
| O=C(C(O)C1([C@H]2COC[C@@H](C3CC3)N2S(=O)(=O)c2ccc(Cl)cc2)CC1)N1CC2CCC(C1)N2 (stereo not given in full) | 9 µM |
| CC(=O)N1CCN(C(=O)CC2([C@H]3COC[C@@H](C4CC4)N3S(=O)(=O)c3ccc(F)cc3)CC2)CC1 | 17 µM |
| CC(C)(CO)N1CCN(C(=O)CC2([C@H]3COC[C@@H](C4CC4)N3S(=O)(=O)c3ccc(Cl)cc3)CC2)CC1 | 1.9 µM |
| C[C@H]1CN(C(C)(C)CO)CCN1C(=O)CC1([C@H]2COC[C@@H](C3CC3)N2S(=O)(=O)c2ccc(F)cc2)CC1 | 2.2 µM |
| O=C(CC1([C@H]2CO[C@H]3CCC[C@H]3N2S(=O)(=O)c2ccc(Cl)cc2)CC1)N1CC[C@@H](O)C1 | > 30 µM |
| CC(=O)N1C2CCC1CN(C(=O)CC1([C@H]3COC[C@@H](C4CC4)N3S(=O)(=O)c3ccc(Cl)cc3)CC1)C2 | 4.3 µM |
| O=C(CC1([C@H]2CO[C@H]3CCC[C@H]3N2S(=O)(=O)c2ccc(Cl)cc2)CC1)N1CCC(CO)CC1 | 30 µM |
| O=C(CC1([C@H]2CO[C@H]3CCC[C@H]3N2S(=O)(=O)c2ccc(Cl)cc2)CC1)N1CC[C@@H](CO)C1 | 30 µM |
| O=C(C(O)C1([C@H]2COC[C@@H](C3CC3)N2S(=O)(=O)c2ccc(Cl)cc2)CC1)N1C2CCC1CC(N1CCCCC1)C2 (stereo not given in full) | > 30 µM |
| O=C(CC1([C@H]2COC[C@@H](C3CC3)N2S(=O)(=O)c2ccc(Cl)cc2)CC1)N1C2CCC1CC(N1CCCCC1)C2 (stereo not given in full) | 2 µM |
| O=C(CC1([C@H]2COC[C@@H](C3CC3)N2S(=O)(=O)c2ccc(Cl)cc2)CC1)N1CC2CCC(C1)N2CCO | < 0.4 µM |
| O=C(CC1([C@H]2COC[C@@H](C3CC3)N2S(=O)(=O)c2ccc(F)cc2)CC1)N1CCN(CCO)CC1 | 6.9 µM |
| O=C(CC1([C@H]2CO[C@H]3CCC[C@H]3N2S(=O)(=O)c2ccc(Cl)cc2)CC1)N1CCC(N2CCCCC2)CC1 | 8 µM |

Biological target: T1, Cytochrome P450 3A4
Assay: Inhibition of recombinant human CYP3A4 expressed in baculovirus infected insect cells using fluorescent substrate
Assay type: ADME
Conditions: not given

| Compound | IC50 |
| --- | --- |
| O=C(CC1([C@H]2COC[C@@H](C3CC3)N2S(=O)(=O)c2ccc(F)cc2)CC1)N1CCC(N2CCCCC2)CC1 | > 30 µM |
| O=C(C(O)C1([C@H]2COC[C@@H](C3CC3)N2S(=O)(=O)c2ccc(Cl)cc2)CC1)N1CC2CCC(C1)N2 (stereo not given in full) | > 30 µM |
| CC(=O)N1CCN(C(=O)CC2([C@H]3COC[C@@H](C4CC4)N3S(=O)(=O)c3ccc(F)cc3)CC2)CC1 | 30 µM |
| CC(C)(CO)N1CCN(C(=O)CC2([C@H]3COC[C@@H](C4CC4)N3S(=O)(=O)c3ccc(Cl)cc3)CC2)CC1 | > 30 µM |
| C[C@H]1CN(C(C)(C)CO)CCN1C(=O)CC1([C@H]2COC[C@@H](C3CC3)N2S(=O)(=O)c2ccc(F)cc2)CC1 | > 30 µM |
| O=C(CC1([C@H]2CO[C@H]3CCC[C@H]3N2S(=O)(=O)c2ccc(Cl)cc2)CC1)N1CC[C@@H](O)C1 | > 30 µM |
| CC(=O)N1C2CCC1CN(C(=O)CC1([C@H]3COC[C@@H](C4CC4)N3S(=O)(=O)c3ccc(Cl)cc3)CC1)C2 | 30 µM |
| O=C(CC1([C@H]2CO[C@H]3CCC[C@H]3N2S(=O)(=O)c2ccc(Cl)cc2)CC1)N1CCC(CO)CC1 | 30 µM |
| O=C(CC1([C@H]2CO[C@H]3CCC[C@H]3N2S(=O)(=O)c2ccc(Cl)cc2)CC1)N1CC[C@@H](CO)C1 | 30 µM |
| O=C(C(O)C1([C@H]2COC[C@@H](C3CC3)N2S(=O)(=O)c2ccc(Cl)cc2)CC1)N1C2CCC1CC(N1CCCCC1)C2 (stereo not given in full) | > 30 µM |
| O=C(CC1([C@H]2COC[C@@H](C3CC3)N2S(=O)(=O)c2ccc(Cl)cc2)CC1)N1C2CCC1CC(N1CCCCC1)C2 (stereo not given in full) | > 30 µM |
| O=C(CC1([C@H]2COC[C@@H](C3CC3)N2S(=O)(=O)c2ccc(Cl)cc2)CC1)N1CC2CCC(C1)N2CCO | > 30 µM |
| O=C(CC1([C@H]2COC[C@@H](C3CC3)N2S(=O)(=O)c2ccc(F)cc2)CC1)N1CCN(CCO)CC1 | > 30 µM |
| O=C(CC1([C@H]2CO[C@H]3CCC[C@H]3N2S(=O)(=O)c2ccc(Cl)cc2)CC1)N1CCC(N2CCCCC2)CC1 | 21 µM |

System: not listed separately
Assay: Inhibition of gamma-secretase in HEK293 cells expressing human APP Swedish/London mutant assessed as reduction in amyloid beta 40 level after 5 hrs by sandwich immunoassay
Assay type: cell-based
Conditions: HEK293, 5 h
Procedure, shortened: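 HEK293 cells stably transfected with human APP cDNA carrying Swedish and London mutations were exposed to inhibitor for 5 h. Aβ40 in conditioned medium was measured by MSD sandwich immunoassay (TAG-G2-10/biotin-4G8). IC50 came from a four-parameter variable-slope nonlinear fit, with duplicate or triplicate measurements per experiment.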

| Compound | IC50 |
| --- | --- |
| O=C(CC1([C@H]2COC[C@@H](C3CC3)N2S(=O)(=O)c2ccc(F)cc2)CC1)N1CCC(N2CCCCC2)CC1 | 0.03 µM |
| O=C(C(O)C1([C@H]2COC[C@@H](C3CC3)N2S(=O)(=O)c2ccc(Cl)cc2)CC1)N1CC2CCC(C1)N2 (stereo not given in full) | 0.01 µM |
| CC(=O)N1CCN(C(=O)CC2([C@H]3COC[C@@H](C4CC4)N3S(=O)(=O)c3ccc(F)cc3)CC2)CC1 | 0.067 µM |
| CC(C)(CO)N1CCN(C(=O)CC2([C@H]3COC[C@@H](C4CC4)N3S(=O)(=O)c3ccc(Cl)cc3)CC2)CC1 | 0.0059 µM |
| C[C@H]1CN(C(C)(C)CO)CCN1C(=O)CC1([C@H]2COC[C@@H](C3CC3)N2S(=O)(=O)c2ccc(F)cc2)CC1 | 0.014 µM |
| O=C(CC1([C@H]2CO[C@H]3CCC[C@H]3N2S(=O)(=O)c2ccc(Cl)cc2)CC1)N1CC[C@@H](O)C1 | 0.016 µM |
| CC(=O)N1C2CCC1CN(C(=O)CC1([C@H]3COC[C@@H](C4CC4)N3S(=O)(=O)c3ccc(Cl)cc3)CC1)C2 | 0.018 µM |
| O=C(CC1([C@H]2CO[C@H]3CCC[C@H]3N2S(=O)(=O)c2ccc(Cl)cc2)CC1)N1CCC(CO)CC1 | 0.0018 µM |
| O=C(CC1([C@H]2CO[C@H]3CCC[C@H]3N2S(=O)(=O)c2ccc(Cl)cc2)CC1)N1CC[C@@H](CO)C1 | 0.018 µM |
| O=C(C(O)C1([C@H]2COC[C@@H](C3CC3)N2S(=O)(=O)c2ccc(Cl)cc2)CC1)N1C2CCC1CC(N1CCCCC1)C2 (stereo not given in full) | 0.024 µM |
| O=C(CC1([C@H]2COC[C@@H](C3CC3)N2S(=O)(=O)c2ccc(Cl)cc2)CC1)N1CC2CCC(C1)N2 | 0.0035 µM |
| O=C(CC1([C@H]2COC[C@@H](C3CC3)N2S(=O)(=O)c2ccc(Cl)cc2)CC1)N1C2CCC1CC(N1CCCCC1)C2 (stereo not given in full) | 0.012 µM |
| O=C(CC1([C@H]2COC[C@@H](C3CC3)N2S(=O)(=O)c2ccc(Cl)cc2)CC1)N1CC2CCC(C1)N2CCO | 0.006 µM |
| O=C(CC1([C@H]2COC[C@@H](C3CC3)N2S(=O)(=O)c2ccc(F)cc2)CC1)N1CCN(CCO)CC1 | 0.032 µM |
| O=C(CC1([C@H]2CO[C@H]3CCC[C@H]3N2S(=O)(=O)c2ccc(Cl)cc2)CC1)N1CCC(N2CCCCC2)CC1 | 0.0017 µM |

System: Mus musculus
Assay: In vivo inhibition of gamma-secretase in CRND8 transgenic mouse model of Alzheimers disease expressing APP Swedish/Indiana familial mutant assessed as reduction in amyloid beta 40 level in plasma at 30 mg/kg administered as single dose via oral gavage after 3 hrs by sandwich immunoassay
Assay type: functional
Conditions: not given
Procedure, shortened: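 Transgenic CRND8 mice (5–7 weeks, male and female, counterbalanced, singly housed) received a single oral gavage dose in 20% hydroxypropyl-β-cyclodextrin. Mice were killed by CO2 at 3 h, and EDTA plasma was collected from the posterior vena cava. Plasma Aβ40 was quantified by MSD sandwich immunoassay (biotin-4G8/S-tag G2-10) and compared with a vehicle-only group.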

| Compound | inhibition in vivo at 30 mg/kg |
| --- | --- |
| CC(C)(CO)N1CCN(C(=O)CC2([C@H]3COC[C@@H](C4CC4)N3S(=O)(=O)c3ccc(Cl)cc3)CC2)CC1 | 89% |

System: not listed separately
Assay: AUC (0 to 6 hrs) in Sprague-Dawley rat at 30 mg/kg, po by LC-MS/MS analysis
Assay type: ADME, organism-based
Parameters: dose 30 mg/kg, time < 6 hr, route oral
Conditions: in vivo
Procedure, shortened: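 Two fasted male Sprague-Dawley rats per compound, femoral-artery cannulated, were dosed orally in 0.5% methylcellulose. Serial heparinized blood was taken at 0.5, 1, 2, 3, 4 and 6 h, and plasma was stored at -20 °C. Compound levels were measured by LC-MS/MS using compound-specific SRM transitions from [MH]+, and AUC was taken over 0–6 h.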

| Compound | AUC(0-t) at 6 h |
| --- | --- |
| O=C(CC1([C@H]2COC[C@@H](C3CC3)N2S(=O)(=O)c2ccc(F)cc2)CC1)N1CCC(N2CCCCC2)CC1 | 575 ng·h/mL |
| O=C(C(O)C1([C@H]2COC[C@@H](C3CC3)N2S(=O)(=O)c2ccc(Cl)cc2)CC1)N1CC2CCC(C1)N2 (stereo not given in full) | 254 ng·h/mL |
| CC(=O)N1CCN(C(=O)CC2([C@H]3COC[C@@H](C4CC4)N3S(=O)(=O)c3ccc(F)cc3)CC2)CC1 | 3160 ng·h/mL |
| CC(C)(CO)N1CCN(C(=O)CC2([C@H]3COC[C@@H](C4CC4)N3S(=O)(=O)c3ccc(Cl)cc3)CC2)CC1 | 464 ng·h/mL |
| O=C(CC1([C@H]2CO[C@H]3CCC[C@H]3N2S(=O)(=O)c2ccc(Cl)cc2)CC1)N1CCC(CO)CC1 | 36 ng·h/mL |
| O=C(C(O)C1([C@H]2COC[C@@H](C3CC3)N2S(=O)(=O)c2ccc(Cl)cc2)CC1)N1C2CCC1CC(N1CCCCC1)C2 (stereo not given in full) | 267 ng·h/mL |
| O=C(CC1([C@H]2COC[C@@H](C3CC3)N2S(=O)(=O)c2ccc(Cl)cc2)CC1)N1CC2CCC(C1)N2 | 1160 ng·h/mL |
| O=C(CC1([C@H]2COC[C@@H](C3CC3)N2S(=O)(=O)c2ccc(Cl)cc2)CC1)N1C2CCC1CC(N1CCCCC1)C2 (stereo not given in full) | 1290 ng·h/mL |
| O=C(CC1([C@H]2COC[C@@H](C3CC3)N2S(=O)(=O)c2ccc(Cl)cc2)CC1)N1CC2CCC(C1)N2CCO | 2730 ng·h/mL |
| O=C(CC1([C@H]2COC[C@@H](C3CC3)N2S(=O)(=O)c2ccc(F)cc2)CC1)N1CCN(CCO)CC1 | 1970 ng·h/mL |

Biological target: T1, Cytochrome P450 3A4
Assay: Inhibition of CYP3A4 (unknown origin)
Assay type: ADME
Conditions: not given
Procedure, shortened: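 Recombinant CYP3A4 was co-incubated with compound, and fluorescent product formed from a […] coumarin or fluorescein substrate was read out. Values are means of two experiments.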

| Compound | IC50 |
| --- | --- |
| O=S(=O)(c1ccc(Cl)cc1)N1[C@H](c2cccc(F)c2)CCC[C@@H]1C1(O)CC1 | < 0.9 µM |
| O=S(=O)(c1ccc(Cl)cc1)N1[C@@H](CO)CCC[C@H]1c1cccc(F)c1 | 13.9 µM |

Biological target: T1, Cytochrome P450 3A4
Assay: Inhibition of CYP3A4 (unknown origin) preincubated with enzyme
Assay type: ADME
Conditions: not given
Procedure, shortened: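 Recombinant CYP3A4 was pre-incubated with compound, and data were collected 30 min after the compound was combined with enzyme. Read-out was fluorescent product formed from a […] substrate. Values are means of two experiments.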

| Compound | IC50 |
| --- | --- |
| O=S(=O)(c1ccc(Cl)cc1)N1[C@H](c2cccc(F)c2)CCC[C@@H]1C1(O)CC1 | < 0.5 µM |
| O=S(=O)(c1ccc(Cl)cc1)N1[C@@H](CO)CCC[C@H]1c1cccc(F)c1 | 30 µM |

System: not listed separately
Assay: Inhibition of gamma-secretase in HEK293 cells expressing APP London mutant assessed as reduction in amyloid beta 40 level after 5 hrs by immunoassay
Conditions: Homo sapiens, HEK293, 5 h

| Compound | IC50 |
| --- | --- |
| O=S(=O)(c1ccc(Cl)cc1)N1[C@H](c2cccc(F)c2)CCC[C@@H]1C1(O)CC1 | 0.316 µM |
| O=S(=O)(c1ccc(Cl)cc1)N1[C@@H](CO)CCC[C@H]1c1cccc(F)c1 | 0.671 µM |
